Positions count from the first letter of the chain named. The source made the active and inactive calls. The calls are words filed in the database; no cut-off is given here.
What was measured:
[1] = target: T1, Tyrosine-protein phosphatase non-receptor type 11 (Homo sapiens) (UniProt Q06124); assay: Binding affinity to full length wild type GST-tagged SHP2 (unknown origin) luminescence spectrometry-based quenching assay
T1 sequence (whole entry): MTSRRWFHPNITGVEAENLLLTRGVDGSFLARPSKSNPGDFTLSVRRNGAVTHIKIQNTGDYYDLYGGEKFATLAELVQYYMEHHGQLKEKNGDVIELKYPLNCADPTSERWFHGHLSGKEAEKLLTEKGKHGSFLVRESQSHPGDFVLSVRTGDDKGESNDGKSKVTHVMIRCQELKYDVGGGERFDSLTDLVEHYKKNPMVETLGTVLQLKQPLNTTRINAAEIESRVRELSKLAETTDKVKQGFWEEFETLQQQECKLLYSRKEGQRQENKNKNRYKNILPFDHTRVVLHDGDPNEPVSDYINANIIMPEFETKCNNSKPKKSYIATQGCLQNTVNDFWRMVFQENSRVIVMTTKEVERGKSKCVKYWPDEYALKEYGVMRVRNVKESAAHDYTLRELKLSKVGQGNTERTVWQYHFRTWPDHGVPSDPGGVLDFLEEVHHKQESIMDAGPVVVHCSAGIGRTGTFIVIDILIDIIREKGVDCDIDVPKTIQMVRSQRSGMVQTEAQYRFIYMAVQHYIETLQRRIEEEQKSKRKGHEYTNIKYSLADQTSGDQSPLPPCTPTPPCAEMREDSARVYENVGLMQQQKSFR
How it was run: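 Intrinsic fluorescence quenching of full-length WT GST-SHP2 held at 3.0 µM in 20 mM Tris-HCl pH 7.5 while compound concentration is increased. Excitation 295 nm, emission 360–500 nm. Compound-alone fluorescence subtracted; intensities are relative. Triplicates shown from one of three repeats.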

NCI-H596 = assay: Growth inhibition of human NCI-H596 cells after 48 hrs by cell proliferation-based assay; type: functional
How it was run: (§1)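 H661 (PTPN11 N58S/+) and H596 (WT PTPN11) lung cancer cells exposed to a concentration series for 48 h, DMSO as control. Cell number measured by One Solution proliferation assay. Triplicates from one of three repeated experiments.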

[2] = target: T2, Tyrosine-protein phosphatase non-receptor type 11 (Mus musculus) (UniProt P35235); assay: Inhibition of SHP2 in mouse Ba/F3 cells assessed as reduction in IL3-stimulated ERK phosphorylation pretreated for 4 hrs followed by IL3 stimulation and measured after 5 to 60 mins by Western blot analysis; type: cell-based
T2 sequence (whole entry): T1 sequence (whole entry) with M450V, A550V, K590R
How it was run: (§2)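 Ba/F3 cells starved overnight in serum- and cytokine-free RPMI1640. Treated with 20 µM compound for 4 h, then IL-3 (2 ng/mL) for the indicated times. RIPA lysates (50 µg) immunoblotted for p-Erk, p-Akt, p-Jak2 and p-Stat5, then reprobed for total proteins. Representative of three experiments.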

[3] = target: T2, Tyrosine-protein phosphatase non-receptor type 11 (Mus musculus); assay: Inhibition of SHP2 in mouse Ba/F3 cells assessed as reduction in IL3-stimulated AKT phosphorylation pretreated for 4 hrs followed by IL3 stimulation and measured after 5 to 60 mins by Western blot analysis; type: cell-based; how it was run: as §2
[4] = target: T1, Tyrosine-protein phosphatase non-receptor type 11 (Homo sapiens); assay: Binding affinity to His-tagged SHP2 (unknown origin) assessed as melting temperature at 5 uM measured every 50 secs by thermal shift assay (reference value: 43.5 +/- 0.95 degC)
[5] = target: T1, Tyrosine-protein phosphatase non-receptor type 11 (Homo sapiens); assay: Inhibition of human wild-type full length SHP2 at 20 uM using H-Glu-Phe-pTyr-Ala-Glu-Val-Gly-Arg-Ser-ProPro-Asp-Pro-Ala-Lys as substrate in presence of 0.001% Triton X
[6] = target: T1, Tyrosine-protein phosphatase non-receptor type 11 (Homo sapiens); assay: Ratio of IC50 for inhibition of recombinant full length human GST-tagged SHP2 PTP domain using pNPP as substrate pre-incubated for 15 mins before pNPP substrate addition and measured after 15 mins to IC50 for inhibition of wild type recombinant human SHP2 using H-Glu-Phe-pTyr-Ala-Glu-Val-Gly-Arg-Ser-Pro-Pro-Asp-Pro-Ala-Lys as substrate preincubated for 30 mins followed by substrate addition and measured after 30 mins by Malachite Green-reagent based assay
NCI-H661 [7] = assay: Growth inhibition of human NCI-H661 cells after 48 hrs by cell proliferation-based assay; type: functional; how it was run: as §1
[8] = target: T2, Tyrosine-protein phosphatase non-receptor type 11 (Mus musculus); assay: Inhibition of PTPN11 in PTPN11-expressing mouse embryonic fibroblasts assessed as inhibition of cell growth at 6 uM after 24 to 72 hrs by cell proliferation-based assay
How it was run: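 Ptpn11 fl/fl and Ptpn11 +/+ MEFs, both Ade-Cre+, infected with adeno-Cre, then given 6 µM compound or DMSO. Growth measured at 24, 48 and 72 h by One Solution proliferation assay. SHP2 loss confirmed by immunoblot. Triplicates from one of three experiments.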

[9] = target: T1, Tyrosine-protein phosphatase non-receptor type 11 (Homo sapiens); assay: Binding affinity to His-tagged SHP2 (unknown origin) assessed as melting temperature at 60 uM measured every 50 secs by thermal shift assay (reference value: 43.5 +/- 0.95 degC)
NCI-H661 [10] = assay: Growth inhibition of PTPN11 N58S mutant harboring human NCI-H661 cells after 48 hrs by cell proliferation-based assay; type: functional; how it was run: as §1
[11] = target: T2, Tyrosine-protein phosphatase non-receptor type 11 (Mus musculus); assay: Inhibition of SHP2 in mouse Ba/F3 cells assessed as reduction in IL3-stimulated STAT5 phosphorylation pretreated for 4 hrs followed by IL3 stimulation and measured after 5 to 60 mins by Western blot analysis; type: cell-based; how it was run: as §2
[12] = target: T1, Tyrosine-protein phosphatase non-receptor type 11 (Homo sapiens); assay: Inhibition of human wild-type full length SHP2 at 20 uM using H-Glu-Phe-pTyr-Ala-Glu-Val-Gly-Arg-Ser-ProPro-Asp-Pro-Ala-Lys as substrate in presence of 0.001% Triton X
How it was run: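 Full-length SHP2 or SHP1 (0.1 µg) preincubated with compound 30 min at room temperature in 25 mM Tris-HCl pH 7.4, 50 mM NaCl, 5 mM DTT, 2.5 mM EDTA. Phospho-peptide substrate added to 50 µM final; 30 min at 30 °C. Released phosphate read by Malachite Green at OD620. IC50 from six concentrations; three experiments.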

Activity [1]: Dose-dependent effect | inhibition [2]: Dose-dependent effect | inhibition [3]: Dose-dependent effect | Tm [4]: 46.3 °C | inhibition [5]: Active | Ratio IC50 [6]: > 2 | growth inhibition (GI) [8]: Active | Tm [9]: 48.2 °C | inhibition [11]: Dose-dependent effect | inhibition [12]: Active
Compound: CCOc1cc(O)c(C(=O)/C=C/c2ccc(Cl)cc2Cl)cc1CN1CCC=C(n2c(=O)[nH]c3ccccc32)C1
growth inhibition (GI) (NCI-H596): Dose-dependent effect | growth inhibition (GI) (NCI-H661 [7]): Dose-dependent effect | growth inhibition (GI) (NCI-H661 [10]): Active

— ChEMBL document CHEMBL4422612, “Small Molecule Inhibitor that Stabilizes the Autoinhibited Conformation of the Oncogenic Tyrosine Phosphatase SHP2” (J Med Chem, 2019)
